# NR2E3 ag-1 = activates human NR2E3 receptor; inhibition of corepressor binding, % at 3.98 µM; AID 602229; Q9Y5X4; CHO-S Gal4-NCOR/VP16-NR2E3 two-hybrid, luciferase; actives 0.35% (n = 360,000);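 active = inhibition above the mean of all tested compounds plus 3 SD, cut at about 70% in these data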;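 also: 0% = DMSO with NR2E3 transfected cells and 100% = cells lacking NR2E3 construct; higher means lower luciferase signal from less NR2E3 corepressor binding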
# Target sequence (Q9Y5X4 whole entry, looked up, the tested form may be a part): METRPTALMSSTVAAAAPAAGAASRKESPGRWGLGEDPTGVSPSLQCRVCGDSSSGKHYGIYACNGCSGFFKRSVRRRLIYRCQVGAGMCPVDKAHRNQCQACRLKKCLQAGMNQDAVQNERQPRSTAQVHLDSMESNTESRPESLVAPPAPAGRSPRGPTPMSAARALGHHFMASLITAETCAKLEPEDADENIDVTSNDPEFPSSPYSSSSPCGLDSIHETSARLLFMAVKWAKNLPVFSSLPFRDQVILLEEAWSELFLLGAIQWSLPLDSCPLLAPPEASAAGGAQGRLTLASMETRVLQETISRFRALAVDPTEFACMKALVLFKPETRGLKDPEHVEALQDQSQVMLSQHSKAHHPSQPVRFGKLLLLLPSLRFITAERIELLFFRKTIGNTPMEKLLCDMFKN
# EBV LMP1 NFkB = reduces LMP1-driven NF-kappaB luciferase signal; LMP1-induced NF-kappaB luciferase reporter cells, luminescence; inhibition, % at 12.5 µM; actives 0.69% (n = 350,000); AID 504558; in the data active = inhibition above about 41%;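 also: 0% = neutral control wells and 100% = reference inhibitor control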
# NR2E3 ag-2 = agonists of human nuclear receptor NR2E3; Q9Y5X4; GST-NR2E3/biotin-RetCOR TR-FRET, 1536-well; inhibition of corepressor binding, % at 4.78 µM; actives 0.12% (n = 320,000);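 active = percent inhibition above the cutoff of mean plus 3 SD of all tested compounds, set per screening campaign, cut at about 20% in these data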;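 also: 0% = DMSO wells and 100% = biotin wells as full block of FRET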
#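 Material: NR2E3–RetCOR corepressor complex / Amount: 1.35 nM GST-NR2E3 / Medium: Tris pH 7.5 / Compound: single nominal compound dose of 4.8 µM / Incubation: 5 h at 4 °C / Technique: TR-FRET, Eu(K)-anti-GST donor, streptavidin-D2 acceptor, ex 340, em 617/671 nm / Read-out basis: percent loss of FRET ratio relative to control wells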
# TROY signal inh = inhibitors of TROY-dependent NF-kB signaling. inhibition, % at 10 µM. Q293 LMP1-TROYcd NF-kB luciferase reporter, 4 h. actives 0.98% (n = 360,000);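 active = compounds whose plate-normalised and pattern-corrected inhibition of the luciferase reporter signal at the single screening dose is 50% or more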
# HIF act = HIF pathway transcriptional activation; U2OS HRE-luciferase reporter, luminescence; normalized: DMSO 0%, desferrioxamine 100%; activation, % at 7.5 µM (by protocol); actives 0.32% (n = 300,000);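 active = mean activation of at least 10% of the iron chelator positive control signal, with at least half of replicates also reaching 10%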
# An asterisk follows results filed as active; / = not tested or not shown; + = active, no number; ! = not confirmed by another sample. An excerpt weighted towards active compounds, which were near 2% of everything screened.
SMILES,NR2E3 ag-1,EBV LMP1 NFkB,NR2E3 ag-2,TROY signal inh,HIF act
COc1ccc(-c2nc(SCc3ccc(C#N)cc3)[nH]c(=O)c2C#N)cc1,-19,2,-3,25,1
O=C(O)c1cc(-n2[nH]c(=O)c3ccccc3c2=O)ccc1Cl,-101,2,2,-37,0
O=C(Nc1ccccc1)N1CCCC(c2nc(-c3ccc(F)cc3)no2)C1 (configuration not stated),-17,-8,-1,3,0
COc1ccccc1-c1cc(C(F)(F)F)nc(S(=O)(=O)CCCC(=O)Nc2cc(C)on2)n1,-14,-8,0,39,0
Cc1ccc2cccc(CC(=O)NN)c2c1,-19,-2,/,-18,/
c1ccc2c(NCCc3c[nH]c4ccccc34)c3ccccc3nc2c1,-78,-56,0,-47,13*
Cc1ccc(C)c(Cn2nc(-c3ccccc3)ccc2=O)c1,9,6,-1,56*,-5
Cc1nn(-c2ccccc2)c2ncc(C(=O)c3cc(Cl)ccc3O)cc12,-5,5,0,5,0
O=C(NCC1CCCO1)c1cc(-c2ccc(F)cc2)no1 (configuration not stated),-64,14,3,-26,14*
Cc1c(C(C)(C)C)sc(=NC(=O)c2ccccc2O)n1C,-109,-46,0,56*,-2
O=C(NC1CCCC1)c1cc(-c2cccs2)on1,-132,-1,1,-75,32*
CCSc1nc(-c2ccccc2)nc(C(Cl)Cl)n1,-21,67*,-3,-3,-1
O=C(CC1CC1)Nc1ccc2c(c1)[C@H]1C[C@H](CC(=O)N3CCc4ccccc4C3)O[C@@H](CO)[C@H]1O2,-85,1,/,11,/
CNC(=O)/C(=C\c1ccc2c(c1)OCO2)NC(=O)c1ccc(Br)cc1,7,6,0,9,-2
CC(=O)Nc1ccccc1NC(=O)c1ccccc1,-27,5,1,-18,0
O=C1CCN(c2ccccc2)N1,34,2,/,-6,/
COc1cc(NC(=S)Nc2ccc3c(c2)OCCO3)cc(OC)c1OC,30,7,1,57*,3
COc1ccccc1-c1cc(C(F)(F)F)nc(S(=O)(=O)CCCC(=O)N2CCCCC2C)n1 (configuration not stated),-4,0,-2,65*,11*
CCOC(=O)N1C/C(=C\c2ccccc2)C(=O)/C(=C/c2ccccc2)C1,6,-49,/,74*,3
FC(F)(F)c1ccc(-c2nc3ccccc3s2)cc1,-37,/,/,19,/
c1ccc(-c2nc(N3CCOCC3)c3ccccc3n2)nc1,-18,3,0,2,0
COc1ccc(N=C2SCC(=O)N2CCc2ccc(OC)c(OC)c2)cc1,0,6,0,13,0
O=C(COC(=O)c1ccccc1-n1cnnn1)c1ccc(Br)cc1,0,2,5,62*,0
COc1ccc(NC(C)=O)cc1NC(C)C(=O)Nc1cccc2ccccc12 (configuration not stated),4,5,2,57*,0
Cc1cc([N+](=O)[O-])nn1Cc1ccc(C(=O)N/N=C/c2ccc(O)cc2O)cc1,-23,-20,-2,14,21*
SMILES,NR2E3 ag-1,EBV LMP1 NFkB,NR2E3 ag-2,TROY signal inh,HIF act
O=C(N/N=C(/CC(=O)c1cccs1)C(F)(F)F)c1ccc(O)cc1,-23,49*,-3,-19,1
COc1ccc(C(=O)N2CCCCC2c2cc(C(=O)NCc3ccc(Cl)c(Cl)c3)no2)cc1 (configuration not stated),-28,/,/,8,/
CCNc1ccc(Br)cc(C(=O)/C=C/c2ccccc2Cl)c1=O,-26,83*,0,9,0
COc1ccc(-n2c(C)cc(C(=O)COC(=O)Cn3cnc4ccccc43)c2C)cc1,17,8,3,-14,3
COc1ccc(-c2nc(-c3ccncc3)no2)cc1,-166,-7,/,4,-1
CCN=C1NN=C(c2cc(C)n(Cc3ccco3)c2C)CS1,38,70*,3,-1,-2
COc1ccc(-c2cc(C(=O)OCC(=O)N3CCCCC3)c3ccccc3n2)cc1OC,-18,-2,/,-21,/
CC(C)(C)c1cc[n+](C2=C([O-])c3ccccc3C(=O)/C2=N\S(=O)(=O)c2ccccc2)cc1,9,/,-3,60*,-4
O=C(CSC(=S)N1CCCCC1)c1ccccc1,-63,5,2,50*,-1
O=C(COC(=O)Cc1ccc(S(=O)(=O)N2CCCCC2)s1)Nc1ccc2c(c1)OCO2,-22,-13,0,-2,25*
Cc1ccc2nc(-c3cc(N)cc(N)c3)oc2c1,-42,14,-1,60*,-3
O=C(NCCO)c1cc2ccccc2cc1O,-2,15,1,-2,0
CN(c1cccc(Cl)c1)S(=O)(=O)c1cccc(C(=O)Nc2nc3ccccc3[nH]2)c1,-27,30,3,35,+
COc1ccc(C2C3=C(CC(C)(C)CC3=O)Nc3cc4c(cc32)OCO4)cc1 (configuration not stated),-33,-24,3,-5,0
CCOC(=O)CSc1nnc(CCCCCN2C(=O)c3cccc4cccc(c34)C2=O)o1,-27,3,1,-2,0
CC(=O)c1sc(NC(=O)C2COc3ccccc3O2)nc1C (configuration not stated),-99,49*,7,56*,-3
CN(C)c1ccc(/C=C/C(=O)c2ccccc2O)cc1,-30,-28,2,50*,2
Cc1c(C)n(CC(O)CN2CCN(C)CC2)c2ccccc12 (configuration not stated),-23,60*,-2,8,0
Cc1c(CC(=O)NCC(C)C)c(=O)oc2cc3c(cc12)CCC(C)(C)O3,-48,-5,1,-1,0
Cc1ccccc1-n1c(=O)n(Cc2ccco2)c(=O)c2[nH]cnc21,6,7,4,11,-2
COc1ccc(CNC(=O)CCC(=O)Nc2ccc(Cl)cc2)cc1,-14,-4,1,-4,0
O=C(Nc1ccc(Cl)cc1)NN1CC(=O)N(c2cccc(C(F)(F)F)c2)CC1=O,-29,-2,0,-7,29*
CCOC(=O)c1cccc2c1-c1ccccc1/C2=N/O,-29,24,-5,50*,0
Cn1c2ccccc2c2cc(/C=N/NC(=O)c3cc(O)cc(O)c3)ccc21,-58,28,5,-14,0
CCC(C)(C)NC(=O)C(c1ccc(C)cc1)N(Cc1cccs1)C(=O)c1ccc2c(c1)OCCO2 (configuration not stated),-11,0,5,55*,-1
COc1ccc(C2C(C(=O)c3ccco3)=C(O)C(=O)N2Cc2cccnc2)cc1OC (configuration not stated),-18,-11,4,-40,0

# Assay outcomes (PubChem)
